These entries were drawn from the full list.
Apaf1 activ: activators of human Apaf-1 apoptosome | Apaf-1 apoptosome caspase-3 activation, DEVD-Rh110 fluorescence; stronger effect = lower value | AID 489031 | 330,000 compounds, 0.31% hits | O14727 | activity change, negative = activation, % at 20 µM;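 active = activity change at or below -40% at 20 µM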
Target sequence (O14727 whole entry, looked up): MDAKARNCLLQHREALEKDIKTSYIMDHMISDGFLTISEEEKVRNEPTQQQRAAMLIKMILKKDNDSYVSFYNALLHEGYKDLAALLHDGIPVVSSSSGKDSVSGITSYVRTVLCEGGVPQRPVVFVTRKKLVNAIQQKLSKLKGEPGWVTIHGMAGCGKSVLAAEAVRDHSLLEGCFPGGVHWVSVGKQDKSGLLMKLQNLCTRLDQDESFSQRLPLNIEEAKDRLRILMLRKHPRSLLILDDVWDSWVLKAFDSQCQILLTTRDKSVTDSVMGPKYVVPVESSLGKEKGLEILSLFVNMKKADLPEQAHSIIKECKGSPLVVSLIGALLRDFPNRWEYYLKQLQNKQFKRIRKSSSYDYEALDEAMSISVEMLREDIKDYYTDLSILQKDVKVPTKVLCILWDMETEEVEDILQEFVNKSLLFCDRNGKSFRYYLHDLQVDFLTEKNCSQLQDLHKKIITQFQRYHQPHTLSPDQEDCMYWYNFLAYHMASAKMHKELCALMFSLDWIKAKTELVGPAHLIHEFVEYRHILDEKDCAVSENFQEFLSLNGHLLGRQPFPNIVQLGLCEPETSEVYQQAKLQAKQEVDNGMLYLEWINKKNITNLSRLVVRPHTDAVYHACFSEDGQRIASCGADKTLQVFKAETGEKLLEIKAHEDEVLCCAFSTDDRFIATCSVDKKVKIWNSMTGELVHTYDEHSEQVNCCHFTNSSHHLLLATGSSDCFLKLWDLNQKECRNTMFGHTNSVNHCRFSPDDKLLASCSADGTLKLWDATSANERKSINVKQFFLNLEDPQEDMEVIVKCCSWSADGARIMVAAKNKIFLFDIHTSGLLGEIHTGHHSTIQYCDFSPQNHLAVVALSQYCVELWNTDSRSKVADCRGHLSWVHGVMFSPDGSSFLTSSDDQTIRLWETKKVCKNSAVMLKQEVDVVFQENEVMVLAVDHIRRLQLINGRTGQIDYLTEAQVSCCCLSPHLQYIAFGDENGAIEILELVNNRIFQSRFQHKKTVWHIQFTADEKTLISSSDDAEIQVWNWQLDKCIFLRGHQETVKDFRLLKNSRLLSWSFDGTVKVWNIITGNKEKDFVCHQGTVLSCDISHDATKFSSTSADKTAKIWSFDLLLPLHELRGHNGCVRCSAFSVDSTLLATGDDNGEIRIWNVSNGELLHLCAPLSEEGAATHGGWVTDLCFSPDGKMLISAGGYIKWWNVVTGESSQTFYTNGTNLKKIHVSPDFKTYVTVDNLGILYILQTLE
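Material: reconstituted apoptosome of Apaf-1, cytochrome c, caspase-9, procaspase-3; times: 30 min preincubation, 50 min reaction, room temperature; measured by: fluorescence, 540 nm emission, 480 nm excitation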
Rh110 interf act: Rh110 signal interference in Apaf-1 activator counter-screen; shares compounds with Apaf1 activ; Rh110 fluorescence interference, quenched caspase reaction, Ex480/Em540; fluorescence interference (activity change), % at 20 µM, hits read low; 980 tested, under 10 active; AID 504616;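 active = mean activity change at or below -40% when tested at 20 µM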
Apaf-1 act conf: Apaf-1 (human) activation, single-dose confirmed; 980 compounds, 5% hits; reconstituted apoptosome caspase-3 activity, DEVD-Rh110 fluorescence; stronger effect = lower value; activity change, negative = activation, % at 20 µM; shares compounds with Apaf1 activ; AID 504617;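 active = mean activity change at or below -40%, meaning activation of 40% or more, at 20 µM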
Hits are given with their value; i = inactive; nt = no result given; + = active, no number.

SMILES	Apaf1 activ	Rh110 interf act	Apaf-1 act conf
Cc1ccc(CNc2ccc(O)cc2)cc1	i	nt	nt
CCN(Cc1ccccc1)S(=O)(=O)c1ccc(C(=O)N(CCCN(C)C)c2nc3cc(OC)ccc3s2)cc1	i	nt	nt
O=C(NC1CCCC1)c1ccc2nc(-c3ccco3)c(-c3ccco3)nc2c1	i	nt	nt
Cc1cc(C)n(CCNC(=O)C2CCC(=O)N(CCc3cccc(F)c3)C2)n1 (stereo not given)	-456	i	i
OCCN1CCN(CC/C=C2/c3ccccc3Sc3ccc(C(F)(F)F)cc32)CC1	i	nt	nt
CCN(CC)S(=O)(=O)c1ccc(Cl)c(NC(=O)c2ccc(C#N)cc2)c1	-270.3	i	i
COCCNC(=O)c1cc2nc(-c3ccccc3)cc(C)n2n1	-169.1	i	i
Cc1cc(C(=O)N/N=C2\CC(=O)c3ccccc32)c(C)n1-c1ccc(F)cc1	i	nt	nt
Cc1cc(C)nc(N/N=C/c2ccc(N3CCOCC3)cc2)n1	-67.8	i	i
Cc1ccccc1NC1=C/C(=N\S(=O)(=O)c2cccs2)c2ccccc2C1=O	i	nt	nt
CC(C)Oc1cccc(C(=O)Nc2ncn[nH]2)c1	-48	i	i
CCOC(=O)c1c(C)oc2c1c(C=NCCC(=O)O)c(O)c1ccccc12	i	nt	nt
CC1CN(S(=O)(=O)c2cccc(C(=O)N(CCc3ccccc3)Cc3ccccc3)c2)CC(C)O1 (stereo not given)	i	nt	nt
N#CC1=C(N)Oc2n[nH]c(-c3cccs3)c2C1c1ccsc1 (stereo not given)	i	nt	nt
COC(=O)c1ccc(/C=C2/SC(=S)N(CCCC(=O)Nc3ccc(O)cc3)C2=O)cc1	-67.0	i	i
CCOc1ccc(NC(=O)CN(C)C(=O)c2ccc(COc3ccccc3)cc2)cc1OCC	i	nt	nt
COCCn1c(N)c(C#N)c2nc3ccccc3nc21	i	nt	nt
Cc1ccc(-n2c(N)c(C(=O)Nc3c(C)n(C)n(-c4ccccc4)c3=O)c3nc4ccccc4nc32)cc1C	i	nt	nt
Cc1ccc2[nH]c3c(c2c1)CN(C(=O)CN1CCN(c2cccc(C)c2C)CC1)CC3	i	nt	nt
Cc1ccc(Sc2ncccc2C(=O)NCc2cc([N+](=O)[O-])ccc2O)c(C)c1	-48	i	i
CN(Cc1ccccc1)C(=O)CN1C(=O)NC(C)(c2ccc(C(C)(C)C)cc2)C1=O (stereo not given)	i	nt	nt
COc1ccc(C(=O)/C=C/C(=O)N(CC(=O)NC2CCCCC2)CC2CCCO2)c(O)c1 (stereo not given)	i	nt	nt
C(=N\c1c(-c2ccccc2)nc2n1CCS2)/c1ccccc1	i	nt	nt
CCOC(=O)C1(CCOc2ccccc2)CCN(CC(O)CO)CC1 (stereo not given)	-53	i	i
Cc1cc(C)nc(/N=c2/ssnc2Cl)c1	i	nt	nt
SMILES	Apaf1 activ	Rh110 interf act	Apaf-1 act conf
S=c1[nH]c2cc(Cl)c3cccnc3c2o1	i	nt	nt
CCC(CO)Oc1cc(NCc2cccc(C)c2)c2ncn(C(C)C)c2c1 (stereo not given)	i	nt	nt
O=C1C(=O)c2ccccc2C(O)=C1CCCCl	i	nt	nt
CCCCCCCCCCCCCCCC[N+](C)(C)CCN(Cc1ccc(OC)cc1)c1ncccn1	i	nt	nt
Oc1ccc2ccccc2c1CN1CCN(c2ccccc2F)CC1	-319	i	i
CN(Cc1ccccc1)S(=O)(=O)c1cn(C)cn1	-113	i	i
CS(=O)(=O)N(CC(=O)N1CCc2ccccc2C1)c1cccc(Br)c1	-257.5	i	i
Cc1cccc(OCc2n(CC(=O)OC3CC(C)CCC3C(C)C)c3ccccc3[n+]2C)c1 (stereo not given)	i	nt	nt
Fc1ccc(-[n+]2nc(Nc3ccccc3)sc2-c2c3ccccc3cc3ccccc23)cc1	i	nt	nt
CCN(CC)CCNC(=O)c1ccc2c(c1NCCO)C(=O)c1ccccc1C2=O	i	nt	nt
O=[N+]([O-])c1cc(F)c2cccnc2c1O	i	nt	nt
Cc1ccc(-n2nc3ccc(N)cc3n2)cc1Cl	i	nt	nt
Cc1ccc2nc(N(CCCN(C)C)C(=O)c3ccc(S(=O)(=O)N4CCc5ccccc5C4)cc3)sc2c1	i	nt	nt
CCCCCc1ccc(OCCCC[n+]2ccccc2)c(CCCCC)c1	i	nt	nt
CCOC(=O)COc1ccc(S(=O)(=O)NCC2CCCO2)cc1 (stereo not given)	-185	i	i
COC(=O)C1=C(C)N(Cc2ccccc2)C(=NCc2ccccc2)N[C@H]1c1ccccc1	i	nt	nt
CCc1ccc(N2C(=O)C(Cl)=C(Nc3ccc(C(=O)N4CCCC4)cc3)C2=O)cc1	i	nt	nt
CCC(CO)Oc1cc(NCc2ccncc2)c2ncn(C(C)C)c2c1 (stereo not given)	i	nt	nt
CCCCCCCCCCOC(=O)Cn1c(COc2ccccc2C)[n+](C)c2ccccc21	i	nt	nt
COc1ccc(-c2sc3ccccc3c2-c2ccc(OCCN3CCCCC3)cc2)cc1	i	nt	nt
O=C1CN(C(=O)c2cnccn2)c2ccccc2N1	-47	i	i
COc1ccc(N=C2C(=Nc3ccc(OC)cc3)N(c3ccc(OC)cc3)C(=S)N2c2ccccc2)cc1	i	nt	nt
O=C(C1CCCCC1)N(Cc1ccccc1)c1ccccn1	-154	i	i
CCC(CN(C)C)Oc1cc(NCc2ccccc2)c2ncn(C(C)C)c2c1 (stereo not given)	i	nt	nt
CCN(CC)C1=CC2=CC(=C(C#N)C#N)CCC2CC1 (stereo not given)	-141	+	-77
SMILES	Apaf1 activ	Rh110 interf act	Apaf-1 act conf
CC(C)n1cnc2c(NCc3ccccc3)cc(N[C@H](C)CO)cc21	i	nt	nt
COc1cc(/C=C2/C(=O)N(c3ccc(Br)cc3)N=C2C)cc(OC)c1OC	i	nt	nt
O=S(=O)(c1ccc(F)cc1)N1CCN(S(=O)(=O)c2ccc3c(c2)OCCO3)CC1	-217	i	i
CNC[C@@H]1Oc2ccc(NS(=O)(=O)c3ccc(Cl)cc3)cc2C(=O)N([C@H](C)CO)C[C@@H]1C	i	nt	nt
CC(=O)Nc1ccc(S(=O)(=O)NC2(C(F)(F)F)NC(=O)N(c3ccc(Cl)cc3)C2=O)cc1 (stereo not given)	-58	nt	nt
CCCCCC#CCC#CCC#CCC#CCCCC(=O)O	i	nt	nt
Oc1ccc(NCc2ccccc2OCc2ccccc2)cc1	i	nt	nt
COc1ccc(CCNc2nc(-c3ccc(F)cc3)c(CC(=O)O)s2)cc1OC	-161.6	i	i
CC1(C(=O)Nc2cccc3ccccc23)CC1(Br)Br (stereo not given)	i	nt	nt
COc1ccc(CN(C)C(=O)c2cc(S(=O)(=O)NCc3ccccc3)ccc2C)c(OC)c1	i	nt	nt
O=C1c2ccccc2-c2nnc(-c3ccc(O)cc3)cc21	i	nt	nt
CC(=O)Nc1ccc(S(=O)(=O)/N=C2\C(=O)c3ccccc3C([O-])=C2n2cc[n+](-c3ccccn3)c2)cc1	i	nt	nt
O=S(=O)(c1cccc2cccnc12)N1CCCCC1	-44	nt	nt
COc1cc2c(C#N)c(N3CCc4ccccc4C3)nc(N)c2c(N)n1	i	nt	nt
CCOC(=O)C1=NNC2C(=O)N(C3CCCCC3)C(=O)C12 (stereo not given)	-79	i	i
CC(=O)Nc1ccc(NC2=C/C(=N/S(=O)(=O)c3cccs3)c3ccccc3C2=O)cc1	i	nt	nt

Screening results (PubChem)
